Inhibition data for one molecule are collected here from ChEMBL document CHEMBL1150167, “Sesquiterpenes from Ferula penninervis” (2002).

Holding throughout (format): functional
A short description of assay [1]: Inhibition of lipopolysaccharide IL1-beta production in human PMNC at 0.3 ug/mL by ELISA. An outline of the steps:
(§1)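 Cytokine (IL-1β, IL-2, IL-4, TNF) concentrations were measured directly by ELISA in the culture supernatants. The paper attributes the cytokines to macrophages in the culture.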
(In an ELISA, binding on a coated surface is turned into a signal by an enzyme label.)

Assay [2] can be described thus: Inhibition of lipopolysaccharide TNFalpha production in human PMNC at 0.3 ug/mL by ELISA. An outline of the steps: as §1
Assay [3] is described as follows: Inhibition of lipopolysaccharide IL4 production in human PMNC at 0.3 ug/mL by ELISA. An outline of the steps: as §1
The nature of assay [4]: Inhibition of lipopolysaccharide IL2 production in human PMNC at 0.3 ug/mL by ELISA. An outline of the steps:
as §1

Take `C[C@]12C=CC(=O)C=C1CC[C@@H]1[C@@H]2[C@@H](O)C[C@@]2(C)[C@H]1CC[C@]2(O)C(=O)CO` [PREDNISOLONE]: the inhibition at 0.3 µg/mL came out at 24.8% in assay [1], 47.9% in assay [2], 40.7% in assay [3] and 30.6% in assay [4].

Usually inhibition stands for the percentage by which the read-out fell short of the control.
